According to ChEMBL document CHEMBL1221396, “Resveratrol oligomers from Vatica albiramis” (J Nat Prod, 2010):
The source made the active and inactive calls. The rule behind the calls is not given here.

How the values were obtained:
HFF [1] = experiment: Antiinflammatory activity in human foreskin fibroblast assessed as inhibition of IL-1-beta-induced MMP1 production at 1 uM treated for 24 hrs before IL1-beta challenge measured after 24 hrs by Western blot analysis; format: functional, cell-based
Summary of the method: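 Fibroblasts were grown in DMEM with 10% FBS at 37 °C under 5% CO2, seeded at 2 × 10⁵ cells/mL, grown to confluence, and treated for 24 h. Secreted MMP-1 was measured by western blot. Blots were blocked in TBS with 5% skim milk and 0.05% Tween-20 for 1 h at room temperature, incubated with primary antibody overnight at 4 °C, then with HRP secondary antibody for 1 h at room temperature.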

HFF [2] = experiment: Cytotoxicity against human foreskin fibroblast at 1 uM; format: cell-based

Row | Compound | inhibition (HFF [1]) | Activity (HFF [2])
1 | Oc1ccc([C@@H]2c3c(O)cc(O)cc3[C@@H]3c4c(cc(O)cc4[C@H]2[C@@H]2c4cc(O)cc5c4[C@@H](c4cc(O)cc(O)c4[C@H]2c2ccc(O)cc2)[C@H](c2ccc(O)cc2)O5)O[C@H]3c2ccc(O)cc2)cc1 | Active | Non-toxic
2 | OC[C@H]1O[C@@H](Oc2cc(O)cc([C@@H]3c4c(/C=C/c5ccc(O)cc5)cc(O[C@@H]5O[C@H](CO)[C@@H](O)[C@H](O)[C@H]5O)cc4O[C@H]3c3ccc(O)cc3)c2)[C@H](O)[C@@H](O)[C@@H]1O | inactive | 
3 | Oc1ccc(/C=C/c2cc(O)cc3c2[C@@H](c2cc(O)cc(O)c2)[C@H](c2ccc(O)cc2)O3)cc1 | inactive | 
4 | Oc1ccc(/C=C\c2cc(O)cc3c2[C@@H](c2cc(O)cc(O)c2)[C@H](c2ccc(O)cc2)O3)cc1 | inactive | 
5 | Oc1ccc([C@H]2c3c(O)cc(O)cc3[C@@H]3c4c(cc(O)cc4[C@H]2O)O[C@H]3c2ccc(O)cc2)cc1 | inactive | 
6 | Oc1ccc([C@H]2c3c(O)cc4c(c3[C@@H]3[C@@H](c5ccc(O)cc5)c5c(O)cc6c(c5[C@H]23)[C@@H](c2cc(O)cc(O)c2)[C@H](c2ccc(O)cc2)O6)[C@@H](c2cc(O)cc(O)c2)[C@H](c2ccc(O)cc2)O4)cc1 [STENOPHYLLOL C] | Active | Non-toxic
7 | OC[C@H]1O[C@@H](Oc2cc3c4c(c2)[C@@H]([C@@H]2c5cc(O)cc6c5[C@@H](c5cc(O)cc(O)c5[C@H]2c2ccc(O)cc2)[C@H](c2ccc(O)cc2)O6)[C@H](c2ccc(O)cc2)c2c(O)cc(O)cc2[C@H]4[C@H](c2ccc(O)cc2)O3)[C@H](O)[C@@H](O)[C@@H]1O [VATALBINOSIDE A] | Active | Non-toxic
8 | Oc1ccc([C@@H]2c3c(O)cc(O)cc3[C@@H]3c4c(cc(O)cc4[C@H]2[C@@H]2c4cc(O)c([C@@H](c5ccc(O)cc5)[C@@H]5c6c(c(O)cc7c6[C@@H](c6cc(O)cc(O)c6)[C@H](c6ccc(O)cc6)O7)[C@H](c6cc(O)cc7c6[C@H](c6cc(O)cc(O)c6)[C@@H](c6ccc(O)cc6)O7)[C@H]5c5ccc(O)cc5)c5c4[C@@H](c4cc(O)cc(O)c4[C@H]2c2ccc(O)cc2)[C@H](c2ccc(O)cc2)O5)O[C@H]3c2ccc(O)cc2)cc1 [VATERIAPHENOL A] | Active | Non-toxic
9 | Oc1ccc([C@@H]2c3c(O)cc4c(c3[C@@H]3c5c(O)cc6c(c5[C@H]2[C@H]3c2ccc(O)cc2)[C@@H](c2cc(O)cc(O)c2)[C@H](c2ccc(O)cc2)O6)[C@@H](c2cc(O)cc(O)c2)[C@H](c2ccc(O)cc2)O4)cc1 [VATICANOL C] | Active | Non-toxic
10 | Oc1ccc([C@@H]2c3c(O)cc(O)cc3[C@@H]3c4c(cc(O)c5c4[C@@H]2[C@H](c2ccc(O)cc2)[C@H]5c2cc(O)cc4c2[C@@H](c2cc(O)cc(O)c2)[C@H](c2ccc(O)cc2)O4)O[C@H]3c2ccc(O)cc2)cc1 [Vaticanol B] | Active | Non-toxic
